Compounds with a hit are over-represented: about 2.4% of the library has one in this group of screens.
SIAE primary: human SIAE inhibition, primary screen; Q9HAT2; SIAE FP-Rh probe binding, fluorescence polarization; inhibition, % at 9.66 µM; 370,000 compounds, 0.69% hits; AID 1053197;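 active = inhibition above a cutoff: mean of compounds within the control limits plus 3 SD of those, cut at about 17% in these data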;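 note: 0% = plate median of compound wells and 100% = probe without SIAE protein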
HTRA1 inhibitor: inhibitors of human serine peptidase HTRA1; Q92743; recombinant HTRA1, FP-rhodamine activity-based probe, fluorescence polarization; inhibition, % at 5.96 µM; 340,000 compounds, 0.5% hits; AID 504803; in the data active = inhibition above about 36%;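 note: 0% = enzyme with DMSO and 100% = wells lacking enzyme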
Target sequence (Q92743 whole entry, looked up): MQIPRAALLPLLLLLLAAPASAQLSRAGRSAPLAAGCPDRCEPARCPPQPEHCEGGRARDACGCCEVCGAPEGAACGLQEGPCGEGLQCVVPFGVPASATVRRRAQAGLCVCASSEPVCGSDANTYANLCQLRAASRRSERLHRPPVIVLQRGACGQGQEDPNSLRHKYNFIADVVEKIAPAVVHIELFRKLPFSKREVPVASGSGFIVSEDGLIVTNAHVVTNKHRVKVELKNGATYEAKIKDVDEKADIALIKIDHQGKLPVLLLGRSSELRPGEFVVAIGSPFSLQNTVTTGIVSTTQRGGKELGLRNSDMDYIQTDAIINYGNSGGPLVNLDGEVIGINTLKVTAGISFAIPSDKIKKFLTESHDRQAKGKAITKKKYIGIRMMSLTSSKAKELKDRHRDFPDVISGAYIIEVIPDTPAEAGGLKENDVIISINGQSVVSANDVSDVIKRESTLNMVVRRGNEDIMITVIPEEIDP
PRMT1 FP inh: blocks human protein arginine methyltransferase 1. inhibition, % at 2.79 µM. AID 652257. 370,000 compounds, 1.3% hits. Q99873. recombinant PRMT1, activity-based probe fluorescence polarization;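 active = inhibition above about 21% made by adding two undisclosed values, limit read from the data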
mABHD4 FP: ABHD4 (mouse) inhibition, primary FP screen. AID 720543. purified mABHD4, FP-Rh probe fluorescence polarization. 370,000 compounds, 0.54% hits. inhibition, % at 8.92 µM. Q8VD66;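 active = inhibition exceeding the mean over every tested compound plus 3 SD, cut at about 30% in these data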;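 note: 0% = plate median of compound wells and 100% = S159A mutant with DMSO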
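Material: mouse ABHD4 enzyme, wild type; Benchmarks: S159A mutant high control, sample median low control; Buffer or medium: HEPES pH 7.0, NaCl, Pluronic buffer; Signal: fluorescence polarization; Read-out: percent inhibition of probe binding, normalized to plate controls; Timing: pre-incubation 45 min, probe exposure 60 min, at 25 °C; Dosing: 8.92 µM, single dose.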
GASC-1 inh: blocks human GASC-1 demethylase activity. inhibition, % at 2.35 µM. GST-JMJD2C(1-420) H3K9me3 demethylation, DELFIA europium. Q9H3R0. 330,000 compounds, 0.069% hits;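 active = more than half of a compound's replicate wells show inhibition beyond 50%, single wells judged on their own value; inconclusive = some, but no more than half, of replicates pass 50% inhibition; inactive = no replicate passes 50% inhibition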;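 note: signal counts dimethyl H3K9 product captured on neutravidin plate; 0% = median of DMSO wells and 100% = 0.3 times that DMSO median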
* hit, by the source's call; ? = inconclusive; · = not tested or not shown.

SMILES | SIAE primary | HTRA1 inhibitor | PRMT1 FP inh | mABHD4 FP | GASC-1 inh
Cn1ncnc2c(=O)n(C)c(=O)nc1-2 | · | 23.5 | · | · | 81.0*
CCN1C[C@]2(C)CC[C@H](OC)[C@]34C2[C@H](OC(C)=O)[C@@]2(OCO[C@@]25C[C@H](OC)[C@H]2C[C@]3(O)C5[C@H]2OC)[C@@H]14 | 0.3 | -2.2 | -7.1 | -5.1 | 5.8
CCOC(=O)COc1ccc(/C=C2\C(=O)NC(=S)N(c3ccc(OC)cc3)C2=O)cc1OC | -2.6 | 0.7 | 22.6* | 8.4 | 6.1
CN1C(=O)C(Cc2ccc(OCc3ccccc3)cc2)C(=O)N(C)C1=O | 4.5 | -6.5 | 0.6 | -4.4 | 50.5*
CC(c1ccccc1)n1cc(C(=O)NC2CCCC2)nn1 (stereo unspecified) | -1.7 | · | 0.5 | -2.5 | ·
CN1C(=O)N(C)C(=O)C2(Sc3ccccc3C2=O)C1=O | 5.5 | 8.6 | 27.1* | 14.6 | 48.8
O=[N+]([O-])c1ccc(N2CCCCC2)c2ncccc12 | -1.3 | 0.1 | 2.9 | 2.7 | 3.1
COc1cc(CC2C(=O)N(C)C(=O)N(C)C2=O)ccc1OCc1ccccc1 | 9.7 | -6.3 | 2.4 | 4.5 | 52.5*
C=CCn1c(C)c(C=C2C(=O)NC(=O)NC2=O)c2ccccc21 | 3.9 | 9.4 | 3.5 | 2.2 | 50.1*
O=C1CC(=O)N(c2cccc(F)c2)C(=O)N1 | 4.1 | 2.0 | 5.7 | 0.3 | 8.4
O=C1NC(=O)N(c2ccccc2)C(=O)/C1=C\c1ccc([N+](=O)[O-])s1 | -14.8 | · | 11.9 | -4.8 | 6.1
CCN(CC)P(=S)(c1c(C)nc2ccccn12)c1c(C)nc2ccccn12 | 9.1 | -7.5 | 23.6* | 6.2 | 10.3
CCN1C(=O)NC(=O)/C(=C\c2ccc(N3CCOCC3)cc2OC)C1=O | -78.0 | · | 21.2* | 2.0 | -4.8
CCOc1ccc(/C=C2/C(=O)NC(=O)N(CCc3ccc(F)cc3)C2=O)cc1 | -13.6 | 2.4 | 10.3 | -5.7 | -4.0
O=[N+]([O-])c1cc(-c2ccc([As](=O)(O)O)cc2)ccc1[As](=O)(O)O | · | · | · | · | -1.1
O=C(O)CNC1c2ccccc2CSc2ccccc21 (stereo unspecified) | -1.0 | · | 21.2* | 2.7 | -7.5
C[C@@H](N)Cc1cnc[nH]1 | 1.8 | 8.1 | 1.9 | -1.0 | -0.2
COc1c(O)cc2c(c1OC)-c1ccc(SC)c(=O)cc1C(NC(C)=O)CC2 (stereo unspecified) | 2.6 | -0.4 | -4.1 | -0.6 | ·
COC(=O)C1=C(c2ccc3ccccc3c2)C[C@@H]2CC[C@H]1N2C | 7.7 | 0.6 | -3.8 | 3.3 | 2.2
CC1=CC(O)C(O)C2(C)C1CC1OC(=O)CC3C(C)C(O)C(=O)C2C13CO (stereo unspecified) | · | -4.9 | · | · | ·
CCCC(CCC)C(=O)OC[N+](C)(C)CCOC(=O)C(O)(c1ccccc1)C1CCCC1 (stereo unspecified) | -5.2 | -1.4 | -4.9 | -1.1 | 1.1
COc1cccc(C(=O)NCCN2CCC3(CC2)C(=O)NCN3c2ccccc2)c1 | -2.1 | · | 0.6 | 5.8 | ·
O=c1[nH]c(=O)n(CCC2=CCCCC2)c(O)c1/C=N/Nc1ccccc1 | 4.6 | -4.0 | 21.9* | 7.0 | 11.7
O=[N+]([O-])c1cccnc1N1CCCNCC1 | 1.6 | 1.9 | 0.5 | 2.4 | 2.5
COc1cc(/C=C2\C(=O)NC(=O)N(CCc3ccc(F)cc3)C2=O)ccc1O | -9.0 | -12.0 | 24.4* | 3.5 | -7.1
SMILES | SIAE primary | HTRA1 inhibitor | PRMT1 FP inh | mABHD4 FP | GASC-1 inh
CCN(CC)c1ccc(/C=C2\C(=O)NC(=O)N(Cc3ccco3)C2=O)cc1 | -84.5 | -39.8 | 22.3* | -65.0 | ?
CC(C)(C)NC(=S)N1Cc2ccccc2-n2nncc2C1 | -2.0 | 2.2 | -8.7 | -4.7 | ·
O=C1NC(=O)N(Cc2ccco2)C(=O)/C1=C/c1cccn1CCOc1ccccc1Cl | -23.9 | -1.4 | 21.9* | -12.6 | 1.3
CCC(=NCc1cccnc1)c1c(O)n(-c2ccccc2)c(=O)[nH]c1=O | 5.1 | · | -1.1 | 0.3 | -0.8
COc1ccccc1NC(=O)COC(=O)c1cn(C)c2ccccc12 | -1.1 | -24.8 | -0.6 | -3.3 | 0.4
O=C1NC(=O)N(c2ccccc2)C(=O)/C1=C\c1ccc([N+](=O)[O-])o1 | · | · | · | · | 22.4
CC(C)(C)Cc1nnc(NC(=O)COc2ccc(Cl)cc2Cl)o1 | -0.8 | · | -0.5 | -2.1 | ·
COC(=O)C1=C(c2c(C)noc2C)C[C@@H]2CC[C@H]1N2C(=O)NCCCOC(C)C | 31.1* | -0.7 | -0.7 | -3.3 | 11.6
O=C1NC(=O)C(C(CC(=O)c2ccccc2)c2ccccc2)C(=O)N1 (stereo unspecified) | -6.9 | 4.2 | 1.0 | 1.1 | 53.1*
CCOC(=O)CSCCOc1ccc(C=C2C(=O)NC(=O)NC2=O)cc1OC | 4.4 | · | 5.7 | -6.5 | 10.8
O=C1NC(=O)N(Cc2ccc(F)cc2)C(=O)/C1=C\C=C\c1ccco1 | -10.2 | 0.6 | 19.9 | -10.9 | 68.8*
O=C(O)c1ccc2c(c1)C1C(Cl)C(Sc3ccccc3[N+](=O)[O-])CC1C(c1cccc([N+](=O)[O-])c1)N2 (stereo unspecified) | · | 81.1* | · | · | ·
CCOc1ccc(N2C(=O)/C(=C/c3ccco3)C(=O)NC2=S)cc1 | · | 53.9* | · | · | -4.2
CN1CCN(c2ccc(C=O)cc2)CC1 | -2.4 | -1.7 | -3.7 | 0.0 | 59.1*
CN1C(=O)NC(=O)/C(=C\c2ccc([N+](=O)[O-])o2)C1=O | · | 5.4 | · | · | 51.3
CCOC(=O)C1=CC(=C2C(=O)N(CC)C(=S)N(CC)C2=O)c2ccccc2O1 | -24.4 | · | -0.5 | -10.0 | 52.6*
Cn1c(O)c(C=Nc2cccc(C(F)(F)F)c2)c(=O)n(C)c1=O | -3.7 | 0.7 | 22.1* | -5.3 | -49.7
Cc1cc(N2CCNC[C@H]2C)ccc1N1CCN[C@@H](C)C1 | -2.5 | · | -6.0 | -2.7 | ·
Cc1cc2c(C(C)C)c(O)c(O)c(C=O)c2c(O)c1-c1c(C)cc2c(C(C)C)c(O)c(O)c(C=O)c2c1O | 18.6* | · | 25.5* | 92.4* | ?
CN1C(=O)NC(=O)/C(=C/c2ccc([N+](=O)[O-])o2)C1=O | 4.0 | · | 23.7* | -5.4 | -9.0
COc1ccc(OC)c(N2C(=O)NC(=O)/C(=C\c3ccc([N+](=O)[O-])s3)C2=O)c1 | -7.9 | 31.0 | 27.7* | -35.2 | 6.9
CC(C)(C)OC(=O)c1c(N)n(Cc2ccco2)c2nc3ccccc3nc12 | -9.1 | -10.4 | 21.2* | 3.1 | -5.9
COc1ccc2c(c1OC)C(=O)OC2c1c(O)n(C2CCCCC2)c(=O)[nH]c1=O (stereo unspecified) | 4.4 | -0.8 | 23.4* | -6.1 | 14.2
Cc1ccc(N2C(=O)NC(=O)/C(=C/C=C/c3ccco3)C2=O)cc1 | -26.2 | 0.1 | 24.0* | -8.4 | 5.7
O=c1[nH]c(=O)n(C2CCCCCC2)c(O)c1C=NCc1cccnc1 | -1.8 | -1.9 | 2.4 | -2.5 | 1.3
C=CCNC(=S)/N=C/c1c(O)[nH]c(=O)[nH]c1=O | 0.1 | 4.2 | 14.7 | 6.0 | 5.5
O=C(NCCN1CCC2(CC1)C(=O)NCN2c1ccccc1)c1cccc(F)c1 | 0.8 | · | 0.2 | -0.8 | ·
